In one experiment the test system is Plasmodium falciparum. As to the kind of experiment: Percentage inhibition of parasite growth in human erythrocytes at 5 uM. The experiment is classed as functional. The essentials: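 Synchronous P. falciparum 3D7 early trophozoites at ~1% haematocrit and 1% parasitaemia, with [3H]hypoxanthine at 10 µCi/mL. Compound (1-5 µM final) or DMSO (max 1% v/v) was added. Cultures ran 30 h at 37 °C in gassed boxes to mature schizonts, then were harvested onto filters for β-counting. Uptake was expressed relative to DMSO controls; four independent experiments.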

Another experiment addresses Plasmepsin I (Plasmodium falciparum, UniProt P39898). As to the kind of experiment: Inhibitory concentration against the plasmepsin-1 of Plasmodium falciparum. The essentials: (§1)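 Fluorogenic assay in 100 mM sodium acetate (pH 4.5), 10% glycerol and 0.01% Tween 20, with 3 µM DABCYL/EDANS peptide substrate. Enzymes: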
The target of the next experiment is Plasmepsin II (Plasmodium falciparum, UniProt P46925). As to the kind of experiment: Inhibitory concentration against the plasmepsin-2 of Plasmodium falciparum. The essentials: as §1
A further experiment has as its target Cathepsin D (Homo sapiens, UniProt P07339). The experiment is described as follows: Inhibitory concentration against the human Cathepsin D. The essentials: as §1

Bounds are passed on as bounds.

The inhibition is the share of the control response that was lost under treatment. Read a low inhibition as little suppression. Usually Ki stands for the dissociation constant of the complex between target and ligand, obtained from inhibition or displacement.

Chain of Plasmepsin II (P46925 whole entry): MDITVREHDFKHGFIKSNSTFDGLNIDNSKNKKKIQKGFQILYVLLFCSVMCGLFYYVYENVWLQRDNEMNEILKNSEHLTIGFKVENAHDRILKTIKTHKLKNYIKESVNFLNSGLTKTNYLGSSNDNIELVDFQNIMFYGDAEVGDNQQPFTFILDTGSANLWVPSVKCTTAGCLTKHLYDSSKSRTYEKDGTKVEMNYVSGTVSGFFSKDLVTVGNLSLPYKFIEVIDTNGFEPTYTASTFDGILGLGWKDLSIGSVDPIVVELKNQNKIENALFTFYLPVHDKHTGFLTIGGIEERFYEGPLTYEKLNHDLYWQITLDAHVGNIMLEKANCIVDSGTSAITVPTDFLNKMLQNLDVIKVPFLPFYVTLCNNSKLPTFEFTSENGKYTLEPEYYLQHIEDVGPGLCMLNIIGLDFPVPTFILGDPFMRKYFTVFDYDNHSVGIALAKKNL
Chain of Plasmepsin I (P39898 whole entry): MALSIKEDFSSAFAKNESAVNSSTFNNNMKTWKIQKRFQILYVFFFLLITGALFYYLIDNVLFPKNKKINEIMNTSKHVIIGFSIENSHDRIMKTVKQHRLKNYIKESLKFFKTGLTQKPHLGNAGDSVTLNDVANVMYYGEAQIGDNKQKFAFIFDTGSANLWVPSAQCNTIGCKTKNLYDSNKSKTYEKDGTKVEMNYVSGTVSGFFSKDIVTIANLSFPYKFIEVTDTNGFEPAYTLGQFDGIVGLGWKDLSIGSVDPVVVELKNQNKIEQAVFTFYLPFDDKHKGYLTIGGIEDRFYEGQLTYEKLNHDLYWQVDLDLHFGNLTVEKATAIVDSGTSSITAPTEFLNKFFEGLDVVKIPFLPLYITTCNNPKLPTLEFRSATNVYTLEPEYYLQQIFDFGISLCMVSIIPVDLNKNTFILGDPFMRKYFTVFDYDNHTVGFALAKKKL
Chain of Cathepsin D (P07339 65-162 limits assumed): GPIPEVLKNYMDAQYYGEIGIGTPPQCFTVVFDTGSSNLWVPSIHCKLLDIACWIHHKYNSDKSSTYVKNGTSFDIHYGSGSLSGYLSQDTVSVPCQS
Chain of Cathepsin D (P07339 169-412 limits assumed): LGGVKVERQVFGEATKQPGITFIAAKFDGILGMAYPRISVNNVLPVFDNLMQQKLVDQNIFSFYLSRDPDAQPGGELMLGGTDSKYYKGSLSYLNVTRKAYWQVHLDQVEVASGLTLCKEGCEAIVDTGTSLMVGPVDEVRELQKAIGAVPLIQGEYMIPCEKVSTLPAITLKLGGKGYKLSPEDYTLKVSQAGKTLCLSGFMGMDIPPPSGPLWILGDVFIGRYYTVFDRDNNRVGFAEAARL

`O=C(C[C@H](O)[C@H](COCc1ccc(Br)cc1)NC(=O)c1c(F)cc(F)cc1F)NC1CCCCC1` came in with an inhibition at 5 µM with Plasmodium falciparum of 0%.

On to `CC(C)C[C@H](NC(=O)[C@H](C)NC(=O)C[C@H](O)[C@H](COCc1ccc(Br)cc1)NC(=O)[C@@H](NC(=O)c1ccccn1)C(C)C)C(N)=O`, for which, in the experiment on Plasmodium falciparum, the inhibition at 5 µM amounted to 51%.

Regarding `CC(C)C[C@H](NC(=O)[C@H](C)NC(=O)C[C@H](O)[C@H](COCc1ccc(Br)cc1)NC(=O)c1c(F)cc(F)cc1F)C(N)=O`, the inhibition at 5 µM with Plasmodium falciparum stood at 10%.

On to `CC(C)C[C@H](NC(=O)[C@H](C)NC(=O)C[C@H](O)[C@H](COCc1ccc(-c2ccc3c(c2)OCO3)cc1)NC(=O)c1c(F)cc(F)cc1F)C(N)=O`, for which the Ki on Plasmepsin I was 3.3 nM; at Plasmepsin II, 19 nM; on Cathepsin D it was 2700 nM.

`CC(C)C[C@H](NC(=O)[C@H](C)NC(=O)C[C@H](O)[C@H](COCc1cccc(Br)c1)NC(=O)[C@@H](NC(=O)c1ccccn1)C(C)C)C(N)=O` came in with an inhibition at 5 µM with Plasmodium falciparum of 55%. In addition, the Ki was determined as 1 nM on Plasmepsin I, 5.7 nM on Plasmepsin II and 32 nM on Cathepsin D.

With `COc1cccc(CCNC(=O)C[C@H](O)[C@H](COCc2ccc(-c3ccccc3)cc2)NC(=O)c2c(F)cc(F)cc2F)c1`, the Ki was 116 nM at Plasmepsin I, 308 nM on Plasmepsin II and over 5900 nM at Cathepsin D.

With `COc1cccc(CCNC(=O)C[C@H](O)[C@H](COCc2ccc(-c3ccsc3)cc2)NC(=O)c2c(F)cc(F)cc2F)c1`, the Ki at Plasmepsin I is 221 nM; at Plasmepsin II, 693 nM; at Cathepsin D, 1880 nM.

With `CC(C)C[C@H](NC(=O)[C@H](C)NC(=O)C[C@H](O)[C@H](COCc1ccc(-c2ccc3c(c2)OCO3)cc1)NC(=O)[C@@H](NC(=O)c1ccccn1)C(C)C)C(N)=O`, in the experiment on Plasmodium falciparum, at 5 µM the inhibition was 83%. Also, the Ki came out at 0.4 nM on Plasmepsin I, 1.1 nM at Plasmepsin II and 0.7 nM at Cathepsin D.

For `CC(C)C[C@H](NC(=O)[C@H](C)NC(=O)C[C@H](O)[C@H](COCc1ccc(-c2ccsc2)cc1)NC(=O)[C@@H](NC(=O)c1ccccn1)C(C)C)C(N)=O`, the inhibition at 5 µM in the experiment on Plasmodium falciparum is 46%. The Ki was 0.3 nM on Plasmepsin I, 1.1 nM on Plasmepsin II and 3.2 nM on Cathepsin D.

With `O=C(C[C@H](O)[C@H](COCc1ccc(-c2ccsc2)cc1)NC(=O)c1c(F)cc(F)cc1F)NC1CCCCC1`, the Ki came out at 278 nM on Plasmepsin I, 260 nM at Plasmepsin II and 4940 nM on Cathepsin D.

In the experiment with Plasmodium falciparum, `CC(C)C[C@H](NC(=O)[C@H](C)NC(=O)C[C@H](O)[C@H](COCc1ccc(-c2ccccc2)cc1)NC(=O)[C@@H](NC(=O)c1ccccn1)C(C)C)C(N)=O` had an inhibition at 5 µM of 70%. The values for the Ki on Plasmepsin I, on Plasmepsin II and on Cathepsin D were 0.3 nM, 0.9 nM and 2.5 nM, respectively.

Consider `COc1cccc(CCNC(=O)C[C@H](O)[C@H](COCc2ccc(Br)cc2)NC(=O)c2c(F)cc(F)cc2F)c1`, for which the inhibition at 5 µM in the experiment on Plasmodium falciparum turned out to be 29%.

As for `CC(C)C[C@H](NC(=O)[C@H](C)NC(=O)C[C@H](O)[C@H](COCc1cccc(-c2ccccc2)c1)NC(=O)[C@@H](NC(=O)c1ccccn1)C(C)C)C(N)=O`, the Ki on Plasmepsin I was found to be 0.7 nM; at Plasmepsin II, 4.4 nM; on Cathepsin D, 3.9 nM.

For `O=C(C[C@H](O)[C@H](COCc1ccc(-c2ccccc2)cc1)NC(=O)c1c(F)cc(F)cc1F)NC1CCCCC1`, the Ki was 188 nM at Plasmepsin I, 214 nM at Plasmepsin II and over 3600 nM on Cathepsin D.

In the case of `CCCCNC(=O)C[C@H](O)[C@H](COCc1ccc(-c2ccccc2)cc1)NC(=O)[C@@H](NC(=O)c1ccccn1)C(C)C`, the Ki on Plasmepsin I came to 1.9 nM; on Plasmepsin II, 16 nM; at Cathepsin D, 481 nM.

Regarding `CC(C)C[C@H](NC(=O)[C@H](C)NC(=O)C[C@H](O)[C@H](COCc1ccc(-c2ccccc2)cc1)NC(=O)c1c(F)cc(F)cc1F)C(N)=O`, the Ki is 5.9 nM at Plasmepsin I, 48 nM at Plasmepsin II and 1730 nM on Cathepsin D.

For `CCCCNC(=O)C[C@H](O)[C@H](COCc1ccc(-c2ccsc2)cc1)NC(=O)[C@@H](NC(=O)c1ccccn1)C(C)C`, at 5 µM the inhibition with Plasmodium falciparum was 9%. Besides, the Ki came out at 1 nM at Plasmepsin I, 13 nM at Plasmepsin II and 241 nM on Cathepsin D.

On to `CC(C)C[C@H](NC(=O)[C@H](C)NC(=O)C[C@H](O)[C@H](COCc1ccc(-c2ccsc2)cc1)NC(=O)c1c(F)cc(F)cc1F)C(N)=O`, for which the inhibition constant (Ki) on Plasmepsin I came to 2.1 nM; on Plasmepsin II, 55 nM; on Cathepsin D it was 1440 nM.

For `CCCCNC(=O)C[C@H](O)[C@H](COCc1ccc(-c2ccc3c(c2)OCO3)cc1)NC(=O)[C@@H](NC(=O)c1ccccn1)C(C)C`, the Ki at Plasmepsin I was 2.7 nM; on Plasmepsin II, 45 nM; on Cathepsin D, 685 nM.

In the experiment with Plasmodium falciparum, `CC(C)C[C@H](NC(=O)[C@H](C)NC(=O)C[C@H](O)[C@H](COCc1cccc(-c2ccsc2)c1)NC(=O)[C@@H](NC(=O)c1ccccn1)C(C)C)C(N)=O` had an inhibition at 5 µM of 65%. Further, the Ki on Plasmepsin I turned out to be 0.4 nM; at Plasmepsin II it was 1.9 nM; at Cathepsin D it was 1.6 nM.

For the origin of these results see ChEMBL document CHEMBL1140304, “Design and synthesis of potent inhibitors of plasmepsin I and II: X-ray crystal structure of inhibitor in complex with plasmepsin II” (J Med Chem, 2005).
